Hits are enriched below; roughly 2.3% of the tested compounds scored in any of these assays.
TWEAK Fn14 block = inhibitors of TWEAK-Fn14 signaling, primary screen, luciferase reporter cells, uHTS. TWEAK-stimulated Fn14 reporter cells, luciferase luminescence, 8 h. inhibition, % at 10 µM. 360,000 compounds, 2% hits. AID 1159606, 2016; in the data active means inhibition above about 50%
TROY signal inh = inhibitors of TROY-driven NF-kB signaling, primary screen, Q293 LMP1-TROYcd cells, NF-kB luciferase, uHTS | inhibition, % at 10 µM | Q293 LMP1-TROYcd NF-kB luciferase reporter, 4 h | 360,000 compounds, 0.98% hits;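 active means compounds whose plate-normalised and pattern-corrected inhibition of the luciferase reporter signal at the single screening dose is 50% or more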
EWS-Fli block = EWS/Fli-driven NR0B1 reporter inhibitors, primary screen, A673 cells, NR0B1 luciferase, luminescence, MLPCN library; viability-normalised; inhibition, % at 12.6 µM; 350,000 compounds, 0.67% hits;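 active means mean inhibition of at least 50% after viability correction, with every replicate also passing that limit; inconclusive means mean reaches 50% but only one of two replicates passes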;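 further: firefly luciferase signal divided by Alamar Blue viability fluorescence both relative to DMSO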
XiGFP reactiv = activators of inactive X chromosome reactivation, primary screen, imaging, XiGFP fibroblasts, GFP high-content imaging, set 2. 360,000 compounds, 0.055% hits. XiGFP mouse fibroblasts, % GFP-positive cells imaging, 3 d; cells co-treated with 5-aza-dC sensitizer; scaled so ellipticine positive control = 100%. AID 743238, 2013. activation, % at 7.58 µM;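 active means mean normalized replicate activation at least 10% and every replicate at or above 10%; inconclusive means only one of the two criteria met; inactive means mean below 10% and not all replicates reach 10%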
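Material: XiGFP fibroblasts, SV40-immortalized; Buffer or medium: DMEM containing 5-aza-dC; Compound dosing: single point; Times: 3 days compound exposure.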
FN deposition inh = inhibitors of fibronectin matrix deposition, primary screen, AH1F cells, Alexa488-fibronectin fluorescence, plate reader. AH1F fibroblasts, overnight. inhibition, % at 12.6 µM. 350,000 compounds, 0.086% hits;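 active means mean inhibition across replicates of 30% or more, regardless of how many single replicates reach that level; inconclusive means mean under 30% yet at least half of replicates reach 30%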
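Material: AH1F fibroblast monolayer depositing Alexa488-labelled fibronectin into matrix | Input: 10000 AH1F cells/well | Medium: DMEM plus 2% serum, read in PBS | Reagent: Alexa488-fibronectin, 24 nM final in well | Compound dosing: One dose per compound, pinned | Schedule: 1 h adhesion, overnight exposure | Measured by: Fluorescence at 485 nm excitation, 525 nm emission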
LGR2 antag = inhibitors of bursicon-induced LGR2 CRE-luciferase signal, primary screen, cell-based, HEK293, CRE-luciferase reporter, bursicon stimulation. Drosophila bursicon receptor LGR2 (rickets). bursicon-stimulated, 4 h. inhibition, % at 9.99 µM. 380,000 compounds, 0.35% hits;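 active means drop in luminescence signal, shown as inhibition above about 50% in the replicate tests, limit read from the data, passing the limit was not always enough; inconclusive means probably only some replicates passing the limit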;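 further: agonist challenge used bursicon conditioned medium at about half maximal strength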
A number is an active result; – = inactive; ? = inconclusive; · = no result shown; ! = a repeat was not active.

SMILES	TWEAK Fn14 block	TROY signal inh	EWS-Fli block	XiGFP reactiv	FN deposition inh	LGR2 antag
Cc1cc2nc(-c3ccc(SCc4ccccc4C#N)nc3)[nH]c2cc1C	58	64	–	·	·	–
CC(=O)c1cccc(NC(=S)Nc2cccc3ccccc23)c1	–	56.8	–	–	–	–
CC12CCC3C(CCC4N(CCO)CCC34C)C1CCC2O (stereo unspecified)	94	–	–	–	–	–
Cc1cc(C)c(CSc2ncc(-c3ccc([N+](=O)[O-])cc3)[nH]2)c(C)c1	–	57	·	·	·	–
CCOC(=O)c1ccc(NC(=S)P(=O)(c2ccccc2)c2ccccc2)cc1	71	–	–	–	·	–
COc1ccc(CN(C)C[C@@H]2Oc3ccc(NS(=O)(=O)c4ccc(F)cc4)cc3C(=O)N([C@H](C)CO)C[C@@H]2C)cc1	·	·	–	–	·	–
COC(=O)c1ccc2nc(-c3cccc(N)c3)cn2c1	95.0	53.5	–	–	–	85.4
Cc1ccc(S(=O)(=O)Nc2ccc3c(c2)CC(=O)N([C@@H](C)CO)C[C@H](C)[C@@H](CN(C)S(C)(=O)=O)O3)cc1	·	·	–	–	–	–
COc1cc(/C=N/Nc2nc3c(c(=O)n(C)c(=O)n3C)n2Cc2ccccc2)ccc1OC(=O)c1ccco1	72	–	–	–	–	51
COc1ccc(C(C(=O)NC2CCCC2)N(C(=O)c2snc(C(N)=O)c2N)c2ccccc2OC)cc1OC (stereo unspecified)	53.5	–	–	–	–	–
CO[C@H]1CN(C)C(=O)c2ccc(NC(C)=O)cc2OC[C@H](C)N(Cc2cccnc2)C[C@H]1C	·	·	–	–	·	–
COc1ccc(N2CCN(C(=O)c3ccc(OCc4c(C)noc4C)c(OC)c3)CC2)cc1	–	–	·	·	·	·
COc1ccc(S(=O)(=O)N(CCCN2CCOCC2)Cc2cccc3ccccc23)cc1	91.7	·	·	·	·	·
CCOC(=O)c1sc(N(Cc2ccccc2)C(=O)COC(=O)c2ccccc2O)nc1C	–	–	–	–	–	·
CO[C@@H]1CN(C)C(=O)c2ccc(NS(=O)(=O)c3ccccc3)cc2OC[C@H](C)NC[C@@H]1C	·	·	–	–	–	–
CCCN1[C@@H]2c3ccc(-c4ccccc4F)c(=O)n3C[C@H]1[C@H](CO)[C@H]2C(=O)NCc1ccccn1	·	·	–	–	·	–
O=C(Nc1ccccc1)C1=C[C@H](C2CCCCC2)C[C@H](OCCCCO)O1	57.5	66.7	–	–	–	–
COc1ccc(CNC(=O)c2cc(S(=O)(=O)N3CCOCC3)cn2C)cc1	–	–	–	–	–	–
CC(C)(C)n1ncc2c(=O)n(CC(=O)c3ccccc3)cnc21	–	·	·	·	·	·
O=c1cc(C(Cl)(Cl)Cl)oc2c1ccc1ccccc12	56	–	·	·	–	·
Oc1cccc2c(NC(=S)Nc3ccc(OC(F)F)cc3)cccc12	91	–	–	–	–	–
C[C@H]1CN([C@@H](C)CO)C(=O)CCCn2cc(nn2)CO[C@H]1CN(C)S(=O)(=O)c1cccc(F)c1	·	·	–	–	–	–
CC(C)NC(=O)N1C[C@@H]2[C@H](c3ccccc31)[C@H](CO)N2C(=O)c1ccncc1	·	·	–	–	·	–
CCSc1nsc(NC(=O)Nc2cccc(F)c2)n1	55	–	–	–	–	–
COC(=O)c1sccc1N/N=C/c1cccc(OC)c1O	63	–	–	–	–	77
SMILES	TWEAK Fn14 block	TROY signal inh	EWS-Fli block	XiGFP reactiv	FN deposition inh	LGR2 antag
CCN(CC)CC(C)(C)C(=O)/C=C/c1ccc(/C=C/C(=O)C(C)(C)CN(CC)CC)cc1	102	–	71	–	46	103
CCOC(=O)c1cccc(NC(=O)/C=C/c2ccc([N+](=O)[O-])cc2)c1	79	57	60	–	·	–
Cc1cc(N=Nc2ccc(C)c(N=Nc3cc(C)c(N)cc3N)c2)c(N)cc1N	69	–	–	–	–	–
O=C(Nc1ccccc1)N1C[C@@H]2[C@H](c3ccccc31)[C@H](CO)N2CC1CCCC1	·	·	–	–	·	–
CCSc1nc2ccccc2n1C(=O)/C=C\c1ccc(OC)c(OC)c1	91	–	·	·	–	·
Cc1onc(C(=O)N2CCC(Cc3ccccc3)CC2)c1[N+](=O)[O-]	–	–	59.2	–	–	–
C[C@H]1CCCCO[C@H](CN(C)CC2CCCCC2)[C@@H](C)CN([C@@H](C)CO)C(=O)c2cc(NC(=O)Cc3ccccc3)ccc2O1	·	·	–	–	·	–
CCC(OC(=O)c1ccc(S(C)(=O)=O)c([N+](=O)[O-])c1)C(=O)NC1C2CC3CC(C2)CC1C3 (stereo unspecified)	100	–	–	–	·	–
C[C@@H]1CN([C@@H](C)CO)C(=O)c2cccc(NC(=O)C3CCCCC3)c2O[C@@H]1CN(C)C(=O)Nc1ccc(F)cc1	·	·	–	–	–	–
Cc1cc(C)c(C#N)c(SCC(=O)c2ccc(Cl)cc2Cl)n1	57	–	–	·	·	–
COc1ccc(-c2cnc3c(c2)C(=O)N([C@@H](C)CO)C[C@@H](C)[C@H](CN(C)S(C)(=O)=O)O3)cc1	·	·	–	–	–	–
CN1C(=O)c2cc(NC(=O)c3ccc(Cl)cc3)ccc2OC[C@H]2O[C@@H](CC(=O)NCc3cccc(F)c3)CC[C@@H]21	·	·	–	–	–	–
COc1ccc(C(=O)N/N=C/c2cccc3cccnc23)cc1	105	·	·	·	·	·
O=C(O)C1C2C=CC(C2)C1C(=O)Nc1ccc2c(c1)OCCO2 (stereo unspecified)	65	52	·	·	·	·
CC(=O)Nc1cccc(NC(=S)Nc2cccc3ccccc23)c1	–	–	·	–	·	–
Cc1ccc(C(=O)/C=C/Nc2ccccc2C(N)=O)cc1	58.4	–	·	·	–	·
COc1ccc2c3c(n(C)c2c1)[C@@H](CO)N(Cc1cccc(F)c1)CC31CCN(C)CC1	·	·	–	–	·	–
O=C(NCCNC(=O)c1ccco1)c1ccc(F)cc1	–	–	–	–	–	–
COc1ccccc1CNC(=O)Cc1ccc(OC)c(OC)c1	67.6	–	–	–	–	–
COc1ccc2c3c([nH]c2c1)[C@@H](CO)N(C(=O)c1ccccc1)CC31CCN(C)CC1	·	·	–	–	·	–
COCC(=O)N1CC2(C1)[C@@H](c1ccc(-c3ccc(F)cc3)cc1)[C@@H](CO)N2C(C)=O	·	·	–	–	·	–
Cc1cccnc1Nc1nc(-c2ccccn2)cs1	101	–	·	·	·	·
CN1C(=O)c2cc(NC(=O)Nc3ccc(Cl)cc3)ccc2OC[C@@H]2O[C@H](CC(=O)NCCN3CCCCC3)CC[C@@H]21	·	·	–	–	–	–
CCC(=O)Nc1ccc2c(c1)OC[C@H](C)N(C(=O)c1cccnc1)C[C@@H](C)[C@@H](OC)CN(C)C2=O	·	·	–	–	–	–
c1ccc(-n2cnc3cc(NCc4cccs4)ccc32)cc1	93	83	·	·	–	·
COc1cccc(C(=O)COc2cccc(NC(=O)c3cccc([N+](=O)[O-])c3)c2)c1	64	·	·	·	·	·
